pIC50: −log10 of the molar value. Active and inactive are the calls of the source.
Columns and labels:
[1] = test system: J774; assay: Selectivity index, ratio of IC50 for mouse COX1 in mouse J774 cells to IC50 for mouse COX2 in LPS-stimulated mouse J774 cells; format: cell-based
Method in brief: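 The ratio is IC50(COX-1)/IC50(COX-2), both from J774 cells. For COX-1, cells were given a 15 min compound pretreatment and then 15 µM arachidonic acid for 30 min. For COX-2, cells were exposed to LPS (10 µg/mL) for 24 h with compound. In both, PGE2 was measured by radioimmunoassay and IC50 came from a sigmoidal fit of the means of three experiments.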

[2] = biological target: T1, Prostaglandin G/H synthase 2 (Mus musculus, UniProt Q05769); assay: Inhibition of mouse COX2 in LPS-stimulated mouse J774 cells assessed as PGE2 production by radioimmunoassay; format: cell-based
T1 sequence (Q05769 whole entry): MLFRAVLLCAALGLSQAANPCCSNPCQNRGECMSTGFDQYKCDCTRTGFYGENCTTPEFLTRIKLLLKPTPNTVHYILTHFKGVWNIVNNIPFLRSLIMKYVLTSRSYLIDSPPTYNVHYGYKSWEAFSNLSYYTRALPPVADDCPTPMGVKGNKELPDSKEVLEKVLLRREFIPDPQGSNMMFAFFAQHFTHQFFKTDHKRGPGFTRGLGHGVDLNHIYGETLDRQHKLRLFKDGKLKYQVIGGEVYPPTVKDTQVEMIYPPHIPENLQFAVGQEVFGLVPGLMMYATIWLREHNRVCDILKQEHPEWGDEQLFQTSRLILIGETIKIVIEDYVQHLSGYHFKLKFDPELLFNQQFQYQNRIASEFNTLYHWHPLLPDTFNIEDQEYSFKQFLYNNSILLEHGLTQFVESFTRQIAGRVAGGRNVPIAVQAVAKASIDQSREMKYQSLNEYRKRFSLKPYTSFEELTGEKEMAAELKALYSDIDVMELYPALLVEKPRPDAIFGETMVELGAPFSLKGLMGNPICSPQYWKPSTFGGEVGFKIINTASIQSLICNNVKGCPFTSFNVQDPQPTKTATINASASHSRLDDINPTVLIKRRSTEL
Method in brief: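 J774 cells in serum-free medium were stimulated with E. coli LPS (10 µg/mL) for 24 h to induce COX-2, with or without compound present. Supernatant PGE2 was measured by radioimmunoassay. Percent inhibition was taken against control; triplicate wells, mean of three experiments; IC50 from a variable-slope sigmoidal fit.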

[3] = biological target: T2, Prostaglandin G/H synthase 1 (Mus musculus, UniProt P22437); assay: Inhibition of mouse COX1 in mouse J774 cells assessed as PGE2 production by radioimmunoassay; format: cell-based
T2 sequence (P22437 whole entry): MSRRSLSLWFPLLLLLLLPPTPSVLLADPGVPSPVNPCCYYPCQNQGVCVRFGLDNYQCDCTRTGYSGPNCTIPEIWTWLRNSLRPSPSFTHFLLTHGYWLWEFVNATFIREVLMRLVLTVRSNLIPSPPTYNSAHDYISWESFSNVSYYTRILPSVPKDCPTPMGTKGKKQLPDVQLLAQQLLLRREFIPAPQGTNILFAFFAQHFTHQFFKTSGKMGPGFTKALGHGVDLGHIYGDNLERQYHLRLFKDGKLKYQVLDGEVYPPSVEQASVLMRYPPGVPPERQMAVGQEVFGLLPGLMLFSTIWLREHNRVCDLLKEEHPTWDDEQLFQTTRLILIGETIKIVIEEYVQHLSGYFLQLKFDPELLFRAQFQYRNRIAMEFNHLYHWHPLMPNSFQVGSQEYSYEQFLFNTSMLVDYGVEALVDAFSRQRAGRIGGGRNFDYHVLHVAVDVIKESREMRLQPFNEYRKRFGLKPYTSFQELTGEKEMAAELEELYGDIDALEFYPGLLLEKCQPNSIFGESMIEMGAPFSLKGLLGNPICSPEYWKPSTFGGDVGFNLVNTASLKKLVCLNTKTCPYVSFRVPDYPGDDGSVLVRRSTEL

[4] = test system: Rattus norvegicus; assay: Antiinflammatory activity against carrageenan-induced hyperalgesia in rat assessed as paw pressure at 20 mg/kg, po after 60 mins; format: functional
Method in brief: (§1)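 Rats received carrageenan (0.1 mL, 1%) intraplantar 4 h before the test, then compound at 20 mg/kg po. Nociceptive threshold was measured with an analgesimeter (Leighton method) before and 30, 60 and 120 min after treatment, with a 250 g cutoff. Groups had 5-6 rats; mean ± SEM, ANOVA with Fisher's PLSD post hoc.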

[5] = test system: Rattus norvegicus; assay: Antiinflammatory activity against carrageenan-induced hyperalgesia in rat assessed as paw pressure at 20 mg/kg, po after 120 mins; format: functional; method in brief: as §1
[6] = test system: Mus musculus; assay: Antinociceptive activity against acetic acid-induced abdominal constriction in Swiss albino mouse assessed as number of writhes at 20 mg/kg, po; format: functional, Abdomen
Method in brief: (§2)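 Male Swiss albino mice (23-25 g) were dosed per os, with CMC as vehicle, 30 min before 0.6% acetic acid. Stretching movements were counted for 10 min, starting 5 min after acetic acid (Koster method). Results are mean ± SEM; ANOVA with Fisher's PLSD, versus vehicle-treated mice.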

[7] = test system: Mus musculus; assay: Antinociceptive activity against acetic acid-induced abdominal constriction in Swiss albino mouse assessed as reduction in number of writhes at 20 mg/kg, po; format: functional, organism-based; parameters: dose 20 mg/kg; conditions: Abdomen; method in brief: as §2
[8] = test system: Rattus norvegicus; assay: Antiinflammatory activity against carrageenan-induced edema in rat assessed as paw volume at 20 mg/kg, po […]; format: functional
Method in brief: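 Carrageenan (0.1 mL of 1.0%) was injected intraplantar into Sprague-Dawley or Wistar rats (150-200 g). Compound was given po at 20 mg/kg 3 h 30 min after carrageenan. Right hind paw volume was measured by plethysmometer 4 h after carrageenan and compared with saline/carrageenan controls. Values are in mL, with 5-6 rats per group.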

[9] = test system: Mus musculus; assay: Antinociceptive activity against acetic acid-induced abdominal constriction in Swiss albino mouse assessed as number of writhes at 10 mg/kg, po; format: functional, Abdomen; method in brief: as §2
[10] = test system: Rattus norvegicus; assay: Antiinflammatory activity against carrageenan-induced hyperalgesia in rat assessed as paw pressure at 20 mg/kg, po after 30 mins; format: functional; method in brief: as §1
[11] = species: Homo sapiens; assay: Selectivity index, ratio of IC50 for human COX1 to IC50 for human COX2 by whole blood assay
Method in brief: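 Human whole blood from three healthy donors (no NSAID for 2 weeks); compounds in DMSO at final 0.01–1000 µM. COX-2: heparinized blood from aspirin-pretreated donors (300 mg, 48 h) with LPS 10 µg/mL, 24 h, 37 °C; plasma PGE2 by RIA. COX-1: blood clotted 1 h, 37 °C; serum TXB2 by RIA. Mean % inhibition vs vehicle; IC50(COX-1)/IC50(COX-2).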

[12] = biological target: Prostaglandin G/H synthase 1 (Homo sapiens, UniProt P23219); assay: Inhibition of COX1 in human whole blood allowed to clot assessed as TXB2 production
Sequence of Prostaglandin G/H synthase 1 (Homo sapiens, UniProt P23219) (P23219 whole entry): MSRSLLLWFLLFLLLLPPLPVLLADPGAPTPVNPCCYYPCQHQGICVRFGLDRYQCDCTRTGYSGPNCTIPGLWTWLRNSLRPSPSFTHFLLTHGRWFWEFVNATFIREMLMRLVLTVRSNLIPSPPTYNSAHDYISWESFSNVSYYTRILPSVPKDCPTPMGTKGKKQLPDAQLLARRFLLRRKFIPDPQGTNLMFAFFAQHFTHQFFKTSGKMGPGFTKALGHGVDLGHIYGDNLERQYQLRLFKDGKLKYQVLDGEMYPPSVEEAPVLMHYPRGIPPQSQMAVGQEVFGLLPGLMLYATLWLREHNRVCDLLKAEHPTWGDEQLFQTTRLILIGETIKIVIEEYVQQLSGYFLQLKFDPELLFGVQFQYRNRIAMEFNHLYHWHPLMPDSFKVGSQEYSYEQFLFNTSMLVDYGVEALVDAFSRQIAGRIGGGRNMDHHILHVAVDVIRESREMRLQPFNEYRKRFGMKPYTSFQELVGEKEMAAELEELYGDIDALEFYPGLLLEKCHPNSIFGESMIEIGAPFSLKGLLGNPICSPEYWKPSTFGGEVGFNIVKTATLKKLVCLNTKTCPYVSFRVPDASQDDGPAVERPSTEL

[13] = biological target: T3, Prostaglandin G/H synthase 2 (Homo sapiens, UniProt P35354); assay: Inhibition of COX2 in human whole blood assessed as effect on thrombin-induced TXB2 production; format: tissue-based
T3 sequence (P35354 whole entry): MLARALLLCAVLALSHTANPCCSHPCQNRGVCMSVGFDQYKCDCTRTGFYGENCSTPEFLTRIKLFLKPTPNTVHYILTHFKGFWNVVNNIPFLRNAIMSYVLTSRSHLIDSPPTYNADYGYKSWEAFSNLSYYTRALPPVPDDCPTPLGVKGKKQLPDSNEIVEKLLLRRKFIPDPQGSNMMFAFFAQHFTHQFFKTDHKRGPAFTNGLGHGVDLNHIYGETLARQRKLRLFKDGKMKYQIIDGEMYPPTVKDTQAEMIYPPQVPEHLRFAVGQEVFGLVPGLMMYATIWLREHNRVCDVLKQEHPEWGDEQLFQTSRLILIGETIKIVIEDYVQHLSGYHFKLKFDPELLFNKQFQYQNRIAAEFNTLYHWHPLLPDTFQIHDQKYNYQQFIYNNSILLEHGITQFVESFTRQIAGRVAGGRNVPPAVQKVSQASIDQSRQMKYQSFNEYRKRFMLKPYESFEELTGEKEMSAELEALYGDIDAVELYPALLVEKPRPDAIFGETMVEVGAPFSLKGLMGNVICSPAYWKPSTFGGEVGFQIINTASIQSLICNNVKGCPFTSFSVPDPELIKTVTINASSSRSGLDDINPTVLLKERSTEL

Row | SMILES | pIC50 [2] | pIC50 [3] | Ratio IC50 [1] | further results
1 | CCOCCc1cc(-c2ccc(S(C)(=O)=O)cc2)n(-c2ccc(F)cc2)c1C | 7.33 | < 4.00 | > 2130 | 
2 | CCCOCCc1cc(-c2ccc(S(C)(=O)=O)cc2)n(-c2ccc(F)cc2)c1C | 7.52 | < 4.00 | > 3330 | Activity [4]: 56.8 g; Activity [5]: 52.7 g; Activity [6]: 16.7; Activity [7]: Active; Activity [8]: 1.45 mL; Activity [9]: 38.1; Activity [10]: 52.4 g
3 | CCOC(=O)Cc1cc(-c2ccc(S(C)(=O)=O)cc2)n(-c2ccccc2)c1C |  |  | > 2500 | 
4 | CCOC(=O)Cc1cc(-c2ccc(S(C)(=O)=O)cc2)n(-c2ccc(C)cc2)c1C |  |  | > 208 | 
5 | CCCOCCc1cc(-c2ccc(S(C)(=O)=O)cc2)n(-c2ccccc2)c1C | 7.74 | < 4.00 | > 5560 | Activity [4]: 59.4 g; Ratio IC50 [11]: 66; pIC50 [12]: 4.07; Activity [5]: 50.6 g; Activity [6]: 13.6; pIC50 [13]: 5.89; Activity [7]: Active; Activity [8]: 1.41 mL; Activity [9]: 27.43; Activity [10]: 56.3 g
6 | CCOC(=O)Cc1cc(-c2ccc(S(C)(=O)=O)cc2)n(-c2ccc(C(F)(F)F)cc2)c1C |  |  | > 1600 | 
7 | CS(=O)(=O)c1ccc(C2=C(c3ccccc3)C(=O)OC2)cc1 |  |  |  | Ratio IC50 [11]: > 200
8 | CCOCCc1cc(-c2ccc(S(C)(=O)=O)cc2)n(-c2ccccc2)c1C | 7.82 | < 4.00 | > 6670 | Activity [4]: 53.8 g; Activity [5]: 49.1 g; Activity [6]: 11.4; Activity [7]: Active; Activity [8]: 1.37 mL; Activity [9]: 26.5; Activity [10]: 59.6 g

The next lines start with results.

Row | pIC50 [2] | pIC50 [3] | SMILES | Ratio IC50 [1] | further results
9 | 7.31 | < 4.00 | COCCc1cc(-c2ccc(S(C)(=O)=O)cc2)n(-c2ccc(C(F)(F)F)cc2)c1C | > 2040 | 
10 | 7.07 | < 4.00 | CCOCCc1cc(-c2ccc(S(C)(=O)=O)cc2)n(-c2ccc(C(F)(F)F)cc2)c1C | > 1180 | 
11 | 7.32 | < 4.00 | COCCc1cc(-c2ccc(S(C)(=O)=O)cc2)n(-c2ccccc2)c1C | > 2080 | 
12 | 7.74 | < 4.00 | COCCc1cc(-c2ccc(S(C)(=O)=O)cc2)n(-c2ccc(F)cc2)c1C | > 5560 | 
13 | 6.96 | < 4.00 | CCCOCCc1cc(-c2ccc(S(C)(=O)=O)cc2)n(-c2ccc(C(F)(F)F)cc2)c1C | > 909 | 

Reference: ChEMBL document CHEMBL1155807, “Synthesis, biological evaluation, and enzyme docking simulations of 1,5-diarylpyrrole-3-alkoxyethyl ethers as selective cyclooxygenase-2 inhibitors endowed with anti-inflammatory and antinociceptive activity” (J Med Chem, 2008)
